Source: ChEMBL document CHEMBL4265950, “Discovery of furyl/thienyl β-carboline derivatives as potent and selective PDE5 inhibitors with excellent vasorelaxant effect” (Eur J Med Chem, 2018)

Legend:
[1] = molecular target: Dual specificity calcium/calmodulin-dependent 3',5'-cyclic nucleotide phosphodiesterase 1A (Homo sapiens, UniProt P54750); assay: Inhibition of full length recombinant human N-terminal GST-tagged PDE1A expressed in baculovirus infected sf9 cells using FAM-cyclic-3',5-AMP as substrate after 1 hr by fluorescence polarization assay
How it was run: (§1)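 Fluorescence polarization assay run at 25 °C for 60 min in 40 mM MOPS pH 7.5, 0.5 mM EDTA, 15 mM MgCl2, 0.15 mg/mL BSA, 1 mM DTT, 0.05% ProClin 200. Contained 15 ng/mL PDE isoform and 100 nM FAM-cGMP or FAM-cAMP according to isoform, with 1% DMSO final. Binding agent added for 1 h at 25 °C; read at […] nm. IC50 from normalized nonlinear dose-response fit.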

[2] = molecular target: Dual 3',5'-cyclic-AMP and -GMP phosphodiesterase 11A (Homo sapiens, UniProt Q9HCR9); assay: Inhibition of full length recombinant human N-terminal GST-tagged PDE11A4 expressed in baculovirus infected sf9 cells using FAM-cyclic-3',5-AMP as substrate after 1 hr by fluorescence polarization assay
Chain of Dual 3',5'-cyclic-AMP and -GMP phosphodiesterase 11A (Q9HCR9 whole entry): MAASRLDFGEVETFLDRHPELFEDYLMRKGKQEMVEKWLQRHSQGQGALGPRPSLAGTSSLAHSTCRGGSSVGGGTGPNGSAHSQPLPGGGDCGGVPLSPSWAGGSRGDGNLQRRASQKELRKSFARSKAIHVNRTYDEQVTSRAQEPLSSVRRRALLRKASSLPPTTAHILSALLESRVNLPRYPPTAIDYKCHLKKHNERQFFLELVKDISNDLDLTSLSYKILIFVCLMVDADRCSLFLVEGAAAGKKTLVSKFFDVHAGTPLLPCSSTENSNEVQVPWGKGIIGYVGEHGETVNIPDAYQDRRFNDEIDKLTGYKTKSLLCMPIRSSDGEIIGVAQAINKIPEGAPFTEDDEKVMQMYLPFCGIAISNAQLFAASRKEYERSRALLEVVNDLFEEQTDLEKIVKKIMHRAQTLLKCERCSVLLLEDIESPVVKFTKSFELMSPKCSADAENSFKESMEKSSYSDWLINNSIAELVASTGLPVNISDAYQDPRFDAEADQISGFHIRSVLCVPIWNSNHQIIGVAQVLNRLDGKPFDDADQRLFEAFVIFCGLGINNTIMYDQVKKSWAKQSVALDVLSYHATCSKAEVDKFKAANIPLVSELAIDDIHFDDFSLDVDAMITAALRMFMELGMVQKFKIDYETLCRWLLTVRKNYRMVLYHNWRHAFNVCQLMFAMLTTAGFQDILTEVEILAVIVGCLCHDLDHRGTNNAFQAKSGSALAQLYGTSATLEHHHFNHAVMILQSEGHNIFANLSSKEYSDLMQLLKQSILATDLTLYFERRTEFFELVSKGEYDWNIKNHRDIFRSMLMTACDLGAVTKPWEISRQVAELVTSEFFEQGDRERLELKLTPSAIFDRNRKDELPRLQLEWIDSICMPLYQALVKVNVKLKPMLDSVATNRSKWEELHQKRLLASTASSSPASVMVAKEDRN

Homo sapiens [3] = species: Homo sapiens; assay: Selectivity index, ratio of IC50 for inhibition of full length recombinant human N-terminal GST-tagged PDE11A4 expressed in baculovirus infected sf9 cells to IC50 for inhibition of full length recombinant human N-terminal GST-tagged PDE5A1 expressed in baculovirus infected sf9 cells
[4] = Stability of the compound in PDE5 enzyme assay condition at 100 uM by HPLC analysis; format: ADME
Homo sapiens [5] = species: Homo sapiens; assay: Selectivity index, ratio of IC50 for inhibition of full length recombinant human N-terminal GST-tagged PDE6C expressed in baculovirus infected sf9 cells to IC50 for inhibition of full length recombinant human N-terminal GST-tagged PDE5A1 expressed in baculovirus infected sf9 cells
[6] = molecular target: High affinity cGMP-specific 3',5'-cyclic phosphodiesterase 9A (Homo sapiens, UniProt O76083); assay: Inhibition of full length recombinant human N-terminal GST-tagged PDE9A2 expressed in baculovirus infected sf9 cells using […] as substrate after 1 hr by fluorescence polarization assay; how it was run: as §1
Chain of High affinity cGMP-specific 3',5'-cyclic phosphodiesterase 9A (O76083 whole entry): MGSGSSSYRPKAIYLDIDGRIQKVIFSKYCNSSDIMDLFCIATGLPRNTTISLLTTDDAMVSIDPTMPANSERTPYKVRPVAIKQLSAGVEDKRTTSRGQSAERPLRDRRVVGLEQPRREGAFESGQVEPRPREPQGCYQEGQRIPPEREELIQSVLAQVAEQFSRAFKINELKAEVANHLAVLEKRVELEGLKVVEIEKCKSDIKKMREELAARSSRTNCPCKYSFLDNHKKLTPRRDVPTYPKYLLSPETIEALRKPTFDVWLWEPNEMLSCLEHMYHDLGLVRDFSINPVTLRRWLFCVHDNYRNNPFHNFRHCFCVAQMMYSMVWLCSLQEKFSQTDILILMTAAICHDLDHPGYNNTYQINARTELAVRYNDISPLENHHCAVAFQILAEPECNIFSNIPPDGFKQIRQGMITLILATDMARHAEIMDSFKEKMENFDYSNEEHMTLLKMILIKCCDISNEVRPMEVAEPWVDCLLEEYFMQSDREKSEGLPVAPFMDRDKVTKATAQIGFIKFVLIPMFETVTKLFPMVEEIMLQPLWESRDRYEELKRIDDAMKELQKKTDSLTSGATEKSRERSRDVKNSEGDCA

[7] = molecular target: T1, cGMP-specific 3',5'-cyclic phosphodiesterase (Homo sapiens, UniProt O76074); assay: Inhibition of full length recombinant human N-terminal GST-tagged PDE5A1 expressed in baculovirus infected sf9 cells at 100 nM using FAM-cyclic-3',5-GMP as substrate after 1 hr by fluorescence polarization assay relative to control
How it was run: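 Single-point test at 100 nM, reported as percent inhibition. Human PDE5 at 15 ng/mL with 100 nM FAM-cGMP in MOPS pH 7.5 buffer (MgCl2, EDTA, BSA, DTT), 1% DMSO final, 60 min at 25 °C. Binding agent added for 1 h, then fluorescence polarization read at […] nm.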

[8] = molecular target: cAMP and cAMP-inhibited cGMP 3',5'-cyclic phosphodiesterase 10A (Homo sapiens, UniProt Q9Y233); assay: Inhibition of recombinant human N-terminal GST-tagged PDE10A1 (2 to 789 residues) expressed in baculovirus infected sf9 cells using FAM-cyclic-3',5-AMP as substrate after 1 hr by fluorescence polarization assay; how it was run: as §1
Chain of cAMP and cAMP-inhibited cGMP 3',5'-cyclic phosphodiesterase 10A (Q9Y233 whole entry, the tested form may be a part): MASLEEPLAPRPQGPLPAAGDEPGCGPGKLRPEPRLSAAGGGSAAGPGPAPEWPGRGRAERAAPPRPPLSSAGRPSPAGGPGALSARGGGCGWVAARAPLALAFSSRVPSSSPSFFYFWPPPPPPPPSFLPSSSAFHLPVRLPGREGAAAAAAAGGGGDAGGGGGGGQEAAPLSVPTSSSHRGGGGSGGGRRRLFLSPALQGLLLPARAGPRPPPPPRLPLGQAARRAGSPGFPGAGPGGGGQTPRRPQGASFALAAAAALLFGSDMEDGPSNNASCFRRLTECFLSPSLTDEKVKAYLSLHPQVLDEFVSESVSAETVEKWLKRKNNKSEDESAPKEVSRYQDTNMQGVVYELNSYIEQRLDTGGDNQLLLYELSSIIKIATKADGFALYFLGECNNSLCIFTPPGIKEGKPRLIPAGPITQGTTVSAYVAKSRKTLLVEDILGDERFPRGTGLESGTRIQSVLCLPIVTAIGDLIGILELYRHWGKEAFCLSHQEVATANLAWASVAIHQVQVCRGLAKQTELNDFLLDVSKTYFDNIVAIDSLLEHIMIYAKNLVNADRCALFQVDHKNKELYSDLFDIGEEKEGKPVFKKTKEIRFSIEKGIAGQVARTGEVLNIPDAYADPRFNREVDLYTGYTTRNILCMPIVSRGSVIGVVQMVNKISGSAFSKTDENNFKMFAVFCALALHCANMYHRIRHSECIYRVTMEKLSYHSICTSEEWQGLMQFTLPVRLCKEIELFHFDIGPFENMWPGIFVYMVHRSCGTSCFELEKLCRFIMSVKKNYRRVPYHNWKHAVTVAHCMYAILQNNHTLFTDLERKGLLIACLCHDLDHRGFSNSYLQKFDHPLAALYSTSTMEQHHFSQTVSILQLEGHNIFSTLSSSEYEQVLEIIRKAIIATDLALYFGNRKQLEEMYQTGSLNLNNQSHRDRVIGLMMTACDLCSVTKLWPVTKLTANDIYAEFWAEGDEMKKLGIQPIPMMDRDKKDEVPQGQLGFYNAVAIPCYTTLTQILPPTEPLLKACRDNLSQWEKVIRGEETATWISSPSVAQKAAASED

[9] = molecular target: 3',5'-cyclic-AMP phosphodiesterase 4A (Homo sapiens, UniProt P27815); assay: Inhibition of full length recombinant human N-terminal GST-tagged PDE4A1A expressed in baculovirus infected sf9 cells using FAM-cyclic-3',5-AMP as substrate after 1 hr by fluorescence polarization assay
[10] = molecular target: cGMP-inhibited 3',5'-cyclic phosphodiesterase 3B (Homo sapiens, UniProt Q13370); assay: Inhibition of recombinant human N-terminal GST-tagged PDE3B (592 to end residues) expressed in baculovirus infected sf9 cells using FAM-cyclic-3',5-AMP as substrate after 1 hr by fluorescence polarization assay; how it was run: as §1
[11] = molecular target: High affinity cAMP-specific and IBMX-insensitive 3',5'-cyclic phosphodiesterase 8A (Homo sapiens, UniProt O60658); assay: Inhibition of full length recombinant human N-terminal GST-tagged PDE8A1 expressed in baculovirus infected sf9 cells using FAM-cyclic-3',5-AMP as substrate after 1 hr by fluorescence polarization assay; how it was run: as §1
Chain of High affinity cAMP-specific and IBMX-insensitive 3',5'-cyclic phosphodiesterase 8A (O60658 whole entry): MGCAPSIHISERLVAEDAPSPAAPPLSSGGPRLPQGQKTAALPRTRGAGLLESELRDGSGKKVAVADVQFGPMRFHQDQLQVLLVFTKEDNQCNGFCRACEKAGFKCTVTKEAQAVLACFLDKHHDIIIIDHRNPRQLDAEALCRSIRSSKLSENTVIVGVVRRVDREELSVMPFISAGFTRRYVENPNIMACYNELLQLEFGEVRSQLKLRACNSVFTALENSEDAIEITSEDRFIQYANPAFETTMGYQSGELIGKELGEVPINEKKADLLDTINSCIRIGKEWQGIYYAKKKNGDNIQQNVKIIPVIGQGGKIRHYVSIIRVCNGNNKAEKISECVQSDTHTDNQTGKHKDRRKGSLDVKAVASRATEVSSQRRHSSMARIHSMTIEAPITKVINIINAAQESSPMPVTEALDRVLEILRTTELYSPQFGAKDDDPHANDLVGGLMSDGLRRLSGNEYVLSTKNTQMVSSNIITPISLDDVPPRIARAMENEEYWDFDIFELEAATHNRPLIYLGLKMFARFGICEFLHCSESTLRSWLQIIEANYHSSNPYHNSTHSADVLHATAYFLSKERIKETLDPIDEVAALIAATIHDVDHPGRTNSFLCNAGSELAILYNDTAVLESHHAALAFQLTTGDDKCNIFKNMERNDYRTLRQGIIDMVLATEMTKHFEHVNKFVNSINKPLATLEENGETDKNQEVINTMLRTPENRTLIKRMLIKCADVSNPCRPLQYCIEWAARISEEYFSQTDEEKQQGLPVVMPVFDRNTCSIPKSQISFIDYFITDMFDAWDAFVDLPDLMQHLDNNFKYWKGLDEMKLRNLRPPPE

[12] = molecular target: cGMP-specific 3',5'-cyclic phosphodiesterase (Rattus norvegicus, UniProt O54735); assay: (§2) Inhibition of PDE5 in Wistar rat mesentric arteries assessed as inhibition of phenylephrine-induced contraction by measuring increase in acetylcholine-induced vasorelaxation by pressure myographic method
How it was run: (§3)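 Third-order rat mesenteric arteries (110–150 µm), 3–4 mm unbranched segments, cannulated in PSS (pH 7.4, 95% O2/5% CO2). Equilibrated 35 min while pressure was stepped 10→60 mmHg. Checked with 120 mM KCl and acetylcholine, then constricted with 20 µM phenylephrine (norepinephrine in text) and given compounds cumulatively. Ca²⁺-free PSS set maximal dilation. Outer diameter recorded as % relaxation; EC50 from normalized nonlinear fit.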

[13] = molecular target: cGMP-specific 3',5'-cyclic phosphodiesterase (Rattus norvegicus) (UniProt O54735); assay: as §2; how it was run: as §3
Homo sapiens [14] = species: Homo sapiens; assay: Selectivity index, ratio of IC50 for inhibition of full length recombinant human N-terminal GST-tagged PDE8A1 expressed in baculovirus infected sf9 cells to IC50 for inhibition of full length recombinant human N-terminal GST-tagged PDE5A1 expressed in baculovirus infected sf9 cells
[15] = molecular target: Cone cGMP-specific 3',5'-cyclic phosphodiesterase subunit alpha' (Homo sapiens, UniProt P51160); assay: Inhibition of full length recombinant human N-terminal GST-tagged PDE6C expressed in baculovirus infected sf9 cells using […] as substrate after 1 hr by fluorescence polarization assay
Chain of Cone cGMP-specific 3',5'-cyclic phosphodiesterase subunit alpha' (P51160 whole entry): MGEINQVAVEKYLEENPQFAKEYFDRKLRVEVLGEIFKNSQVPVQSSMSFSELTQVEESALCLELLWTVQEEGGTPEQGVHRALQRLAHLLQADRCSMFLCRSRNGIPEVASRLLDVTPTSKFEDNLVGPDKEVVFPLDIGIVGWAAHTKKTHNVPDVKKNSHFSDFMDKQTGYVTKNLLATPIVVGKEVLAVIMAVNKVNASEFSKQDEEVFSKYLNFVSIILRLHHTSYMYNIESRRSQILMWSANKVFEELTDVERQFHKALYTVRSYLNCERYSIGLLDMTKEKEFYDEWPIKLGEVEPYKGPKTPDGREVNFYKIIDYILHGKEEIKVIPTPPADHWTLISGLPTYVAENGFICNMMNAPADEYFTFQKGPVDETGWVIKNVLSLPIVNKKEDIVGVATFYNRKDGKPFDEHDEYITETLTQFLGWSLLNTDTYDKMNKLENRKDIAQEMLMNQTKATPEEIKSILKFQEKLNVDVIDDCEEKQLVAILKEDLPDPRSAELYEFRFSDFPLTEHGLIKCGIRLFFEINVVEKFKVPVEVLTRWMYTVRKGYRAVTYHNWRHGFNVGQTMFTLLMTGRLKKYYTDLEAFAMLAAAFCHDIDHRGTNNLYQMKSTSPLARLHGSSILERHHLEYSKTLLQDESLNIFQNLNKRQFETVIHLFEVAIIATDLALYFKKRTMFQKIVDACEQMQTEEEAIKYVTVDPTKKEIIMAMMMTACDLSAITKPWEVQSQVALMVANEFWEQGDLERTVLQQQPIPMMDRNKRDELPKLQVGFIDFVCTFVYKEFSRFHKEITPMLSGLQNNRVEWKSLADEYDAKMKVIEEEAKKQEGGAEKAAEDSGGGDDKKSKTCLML

Homo sapiens [16] = species: Homo sapiens; assay: Selectivity index, ratio of IC50 for inhibition of full length recombinant human N-terminal GST-tagged PDE9A2 expressed in baculovirus infected sf9 cells to IC50 for inhibition of full length recombinant human N-terminal GST-tagged PDE5A1 expressed in baculovirus infected sf9 cells
Homo sapiens [17] = species: Homo sapiens; assay: Selectivity index, ratio of IC50 for inhibition of recombinant human N-terminal GST-tagged PDE10A1 (2 to 789 residues) expressed in baculovirus infected sf9 cells to IC50 for inhibition of full length recombinant human N-terminal GST-tagged PDE5A1 expressed in baculovirus infected sf9 cells
Homo sapiens [18] = species: Homo sapiens; assay: Selectivity index, ratio of IC50 for inhibition of recombinant human N-terminal GST-tagged PDE7A (122 to end residues) expressed in baculovirus infected sf9 cells to IC50 for inhibition of full length recombinant human N-terminal GST-tagged PDE5A1 expressed in baculovirus infected sf9 cells
[19] = molecular target: T1, cGMP-specific 3',5'-cyclic phosphodiesterase; assay: Inhibition of full length recombinant human N-terminal GST-tagged PDE5A1 expressed in baculovirus infected sf9 cells using FAM-cyclic-3',5-GMP as substrate after 1 hr by fluorescence polarization assay
[20] = molecular target: cGMP-dependent 3',5'-cyclic phosphodiesterase (Homo sapiens, UniProt O00408); assay: Inhibition of recombinant human N-terminal FLAG-tagged PDE2A (2 to 941 residues) expressed in baculovirus infected sf9 cells using FAM-cyclic-3',5-AMP as substrate after 1 hr by fluorescence polarization assay; how it was run: as §1
[21] = molecular target: High affinity 3',5'-cyclic-AMP phosphodiesterase 7A (Homo sapiens, UniProt Q13946); assay: Inhibition of recombinant human N-terminal GST-tagged PDE7A (122 to end residues) expressed in baculovirus infected sf9 cells using FAM-cyclic-3',5-AMP as substrate after 1 hr by fluorescence polarization assay; how it was run: as §1
Chain of High affinity 3',5'-cyclic-AMP phosphodiesterase 7A (Q13946 whole entry): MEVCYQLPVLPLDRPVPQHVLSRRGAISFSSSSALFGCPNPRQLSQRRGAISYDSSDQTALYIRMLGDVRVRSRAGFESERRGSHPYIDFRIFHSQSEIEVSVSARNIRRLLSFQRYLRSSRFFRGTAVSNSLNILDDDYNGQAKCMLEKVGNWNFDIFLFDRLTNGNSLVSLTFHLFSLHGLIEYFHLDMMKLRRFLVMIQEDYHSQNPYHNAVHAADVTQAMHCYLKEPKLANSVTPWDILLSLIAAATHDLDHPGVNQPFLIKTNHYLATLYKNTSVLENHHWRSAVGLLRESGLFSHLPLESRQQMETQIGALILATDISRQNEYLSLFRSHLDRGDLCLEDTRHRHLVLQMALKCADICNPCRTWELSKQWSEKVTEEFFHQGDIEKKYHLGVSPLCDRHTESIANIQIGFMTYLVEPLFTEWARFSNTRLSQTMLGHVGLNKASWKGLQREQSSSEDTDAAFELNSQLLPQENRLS

SMILES	IC50 [1] [µM]	IC50 [2] [µM]	Ratio IC50 (Homo sapiens [3])	Stability [4]	Ratio IC50 (Homo sapiens [5])	IC50 [6] [µM]	inhibition [7] [%]	IC50 [8] [µM]	IC50 [9] [µM]	IC50 [10] [µM]	IC50 [11] [µM]	EC50 [12] [µM]	percent relaxation [13]	Ratio IC50 (Homo sapiens [14])	IC50 [15] [µM]	Ratio IC50 (Homo sapiens [16])	Ratio IC50 (Homo sapiens [17])	Ratio IC50 (Homo sapiens [18])	IC50 [19] [µM]	IC50 [20] [µM]	further results
CCc1ccc([C@@H]2c3[nH]c4ccccc4c3C[C@H]3C(=O)N(CC)C(=O)N23)o1	> 20	> 1	> 342	Stable	43	> 3	99.5	> 3	> 10	> 20	> 3	0.063	Dose-dependent effect	> 1000	0.127	> 1000	> 1000	> 1000	0.00292	> 20	IC50 [21]: > 3 µM
CCc1ccc([C@@H]2c3[nH]c4ccccc4c3C[C@@H]3C(=O)N(C)CC(=O)N23)s1	> 20	0.272	70	Stable	> 258	> 4	97.8	> 4	> 10	> 20	> 4	0.03	Dose-dependent effect	> 1000	> 1	> 1000	> 1000	> 1000	0.00387	> 20	IC50 [21]: > 4 µM
